Laboratory results from PubChem BioAssay AID449757 (Broad Institute, 2010).
Active and inactive are the calls of the source.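 The calls were made as follows: active = compounds whose fitted caspase activation midpoint falls no more than tenfold above the top tested dose; inconclusive = flat fit with activity between 30 and 70 percent, or failed fit; inactive = the rest.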

Each compound was assayed on MEF Flag-A1-IRES-BIM, caspase-Glo luminescence, 3 h (assay: Caspase-Glo signal, Flag-A1-IRES-BIM MEF cells – cell-based, alternate construct, luminescence, A1 (Bcl2A1) inhibitor project, dose response (AID 449757)).
Summary of the method: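 Assay system: mouse embryonic fibroblasts primed via Flag-A1-IRES-BIM expression construct; quantity: 2500 cells per well, seeded one day before compound; medium: RPMI-1640 growth medium with 10% FBS; doses: 100 nL compound added per well by pin transfer; timing: 3-h compound at 37 °C, 30-min cooling, 1-h reagent at RT; measured by: CaspaseGlo luminescence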

Structure (SMILES)	AC50
O=C(/C=C/c1ccc(F)cc1)NC(=S)Nc1ccccc1C(=O)NC1CCCCC1	> 35 µM (inactive)
COc1ccc(-c2oc(=O)c3cc(OC)c(OC)cc3c2/C=C/c2cccc([N+](=O)[O-])c2)cc1	> 35 µM (inactive)
COc1ccccc1-c1cc(C(F)(F)F)nc(S(=O)(=O)CCCC(=O)N2CCOCC2)n1	8.31 µM
COc1ccc(C2CC(c3c(O)cc(C)oc3=O)=NCCS2)c(OC)c1 (stereo not given)	> 35 µM (inactive)
O=C(NC[C@H]1CCCO1)c1cccc2c1C(=O)c1ccc(-c3ccc(F)cc3OCc3ccccc3)cc1S2(=O)=O	> 35 µM (inactive)
C#CC(=O)N(c1cc(OC)ccc1OC)C(C(=O)NC1CCCC1)c1cccs1 (stereo not given)	> 35 µM (inactive)
O=C(COc1ccccc1[N+](=O)[O-])Nc1ccc(NC(=O)c2cc3ccccc3o2)cc1	28.7 µM
CC(=O)OC(C)(C)/C=C/C(=O)[C@](C)(O)C1[C@H](O)C[C@@]2(C)C3CC=C4C(C[C@H](O)C(=O)C4(C)C)[C@]3(C)C(=O)C[C@]12C (stereo not given in full)	> 35 µM (inactive)
O=S1(=O)CCOC[C@H](CC2CCCCC2)N1Cc1cccc(Cl)c1	> 35 µM (inactive)
CC[C@H]1CN2CCc3cc(OC)c(OC)cc3[C@@H]2C[C@@H]1C[C@H]1NCCc2cc(OC)c(OC)cc21	> 35 µM (inactive)
CCOC(=O)c1sc(NC(=O)CSc2nc(C)cc(C)c2C#N)c(C#N)c1C	> 35 µM (inactive)
COc1cc(CN2CCN(c3cc(C)ccc3C)CC2)ccc1O	> 35 µM (inactive)
CCOC(=O)/C(=C\c1cccnc1)C(=O)c1cc(C(C)=O)c(Nc2ccccc2)s1	4.1 µM
COc1ccccc1C(=O)Nc1ccnn1C1CCN(Cc2cn(C)c3ccccc23)CC1	> 35 µM (inactive)
C/C1=C\[C@@H](C)C/C=C/[C@H]2[C@@H]3O[C@]3(C)[C@@H](C)[C@H]3[C@H](Cc4c[nH]c5ccccc45)NC(=O)[C@]32C(=O)/C=C/C(=O)[C@@H]1O	9.84 µM
CCOC(=O)C(C(=O)OCC)c1cc(Br)c2noc3c2c1C(=O)c1ccccc1-3	14.8 µM
Cc1ccc(-c2nc(NC(=O)c3nn(C)cc3[N+](=O)[O-])sc2C)cc1	6.7 µM
COc1cc(SC#N)ccc1N=Cc1c(C)[nH]n(-c2ccc(C)cc2)c1=O	25.3 µM
COc1ccc2[nH]c3c(=O)n(/N=C/[C@H]4C(C)C=C(C)CC4C)c(=O)[nH]c3c2c1 (stereo not given in full)	11 µM
COC(=O)c1ccc2c(c1)C(C)(C)C(/C=C/c1ccc(O)cc1)=[N+]2C	12.4 µM
COc1ccc(NC(=S)NC(NC(=O)/C=C/c2ccccc2)C(Cl)(Cl)Cl)cc1 (stereo not given)	> 35 µM (inactive)
O=C(Nc1ccc2oc(-c3ccccc3F)nc2c1)c1ccccc1F	> 35 µM (inactive)

Structure (SMILES)	AC50
Cc1cc(=O)[nH]c(SCC(=O)Nc2ccc(Br)cc2)c1C#N	> 35 µM (inactive)
Cc1nn(Cc2c(Cl)cccc2Cl)c(C)c1NC(=O)c1cn(-c2ccccc2)nc1-c1ccccc1	19.2 µM
Cn1cc([N+](=O)[O-])c(C(=O)Nc2cc(Oc3ccccc3)cc([N+](=O)[O-])c2)n1	19.5 µM
Nc1nc(F)nc2c1ncn2[C@@H]1O[C@H](CO)[C@@H](O)[C@H]1O	> 35 µM (inactive)
COc1ccc(-c2nc(NC(=O)c3n[nH]c(=O)c4ccccc34)sc2C)cc1	> 35 µM (inactive)
Cc1ccc(-c2nc(NC(=O)c3nn(C)cc3[N+](=O)[O-])sc2C)cc1C	3.62 µM
O=C(Nc1ccc([N+](=O)[O-])cc1)c1nc[nH]c1C(=O)NC1CCCCC1	> 35 µM (inactive)
CCc1ccc(Nc2n[n+](-c3ccccc3)c(/C=C/c3ccccc3)s2)cc1	10.3 µM
COc1ccc(NC(=O)CSc2nc3ccc(Nc4nc(N5CCOCC5)nc(N5CCOCC5)n4)cc3s2)cc1	> 35 µM (inactive)
Cc1ccc2nc(N(CCCN(C)C)C(=O)c3ccc(S(=O)(=O)N4CCc5ccccc5C4)cc3)sc2c1	> 35 µM (inactive)
COc1ccc(-c2c(C#N)c(N)nc(Sc3ccc(Cl)cc3)c2C#N)cc1	> 35 µM (inactive)
CCOc1cccc(C(=O)Nc2cccc(-c3nnc(-c4ccc(C)cc4)o3)c2)c1	8.37 µM
Cc1ccc(C#N)c(SCC(=O)Nc2nccs2)n1	> 35 µM (inactive)
Cc1ccc(NC(=S)NC(NC(=O)Cc2cccc3ccccc23)C(Cl)(Cl)Cl)cc1 (stereo not given)	20.2 µM
Oc1ccc(/C=N/N2CCN(C3c4ccccc4-c4ccccc43)CC2)cc1O	24 µM
CC1=NNC(=O)/C1=C\c1cn(-c2ccccc2)nc1-c1cccs1	14.2 µM
CCOC(=O)Cc1csc(/N=C/c2c(O)n(-c3ccc(C)c(C)c3)c(=O)c3ccccc23)n1	15.9 µM
Cc1ccc(NC(=O)CSc2nc3nc(C)c(Br)cc3[nH]2)cc1F	> 35 µM (inactive)
CC(=O)OC(C)(C)/C=C/C(=O)C(C)(O)C1[C@H](O)C[C@@]2(C)C3CC=C4C(CC[C@@H](O)C4(C)C)[C@]3(CO)C(=O)C[C@]12C (stereo not given in full)	> 35 µM (inactive)
COc1cc(/C=C(/C#N)c2nc3ccccc3[nH]2)ccc1OCC(=O)Nc1ccccc1C(C)C	16.1 µM
COC(=O)Cc1csc(/N=C/c2c(O)n(-c3cccc(C(F)(F)F)c3)c(=O)c3ccccc23)n1	18.1 µM
COc1ccc(Oc2cc(NC(=O)c3nn(C)cc3[N+](=O)[O-])cc([N+](=O)[O-])c2)cc1	21.3 µM

Structure (SMILES)	AC50
COc1ccc(OC)c(NC(=O)c2cc(-c3cc(C)ccc3O)n[nH]2)c1	> 35 µM (inactive)
CCS(=O)(=O)c1ncc(Cl)c(C(=O)Nc2ccc(S(=O)(=O)N3CCC(C)CC3)cc2)n1	> 35 µM (inactive)
CCOc1cc(/C=C2/C(=N)N3C=CSC3=NC2=O)ccc1OCCCOc1ccccc1C	35.4 µM
COc1ccc2c(c1)CCc1c(C(=O)Nc3cc(C)n(Cc4ccc(Cl)cc4)n3)noc1-2	21.9 µM
C=CC(=O)Nc1ccc(CN2C(=O)N(c3c(Cl)c(OC)cc(OC)c3Cl)Cc3cnc(NCCCCN(CC)CC)nc32)cc1	> 35 µM (inactive)
Cc1ccc(C(=O)/C=C/C(=O)c2ccc(C)cc2)cc1	5.64 µM
Oc1[nH]c2ccc(Br)cc2c1N=NC(=S)Nc1ccc(F)cc1	> 35 µM (inactive)
COc1cc(NC(=O)c2cccs2)ccc1NC(=O)c1cc2ccccc2o1	> 35 µM (inactive)
N#CC(C#N)=C1C=CC=CN1/C(=C\c1ccccc1Cl)C(=O)c1ccccc1	3.43 µM
Cc1ccc(C(=O)/C=C\C(=O)c2ccc(C)cc2)cc1	36.7 µM
COCc1cc(C)nc(SCC(=O)Nc2nc(C)cs2)c1C#N	> 35 µM (inactive)
Clc1ccccc1CN(Cc1ccccc1)c1ncnc2nc[nH]c12	> 35 µM (inactive)
COc1cccc(C(=O)C(C#N)=C(SC)SC)c1	> 35 µM (inactive)
O=c1c(Cl)c(Cl)cnn1Cc1ccccc1Cl	> 35 µM (inactive)
CCc1ccccc1NC(=O)C(CC)Sc1nc2cc3c(cc2c(=O)n1Cc1ccco1)OCO3 (stereo not given)	> 35 µM (inactive)
CCOC(=O)c1ccc(-c2ccc(/C=N/NC(=O)CN(c3cccc(C)c3)S(C)(=O)=O)o2)cc1	36.2 µM
CC1CC(C)CN(C(=O)c2ccc(-c3ccc([N+](=O)[O-])cc3)o2)C1 (stereo not given)	> 35 µM (inactive)
Cc1ccc(S(=O)(=O)N(C)Cc2ccc(C(=O)N/N=C/c3ccc(OC(F)F)cc3)cc2)cc1	> 35 µM (inactive)
COC(=O)c1ccc2c(=O)n(Cc3ccc4c(c3)OCO4)c(=S)[nH]c2c1	> 35 µM (inactive)
Cc1ccc2c(c1)C(=O)C(=O)N2Cc1ccc(Br)cc1	> 35 µM (inactive)
CCOc1ccc(-n2c(SCC(=O)Nc3ccc(Br)cc3)nc3n[nH]c(C)c3c2=N)cc1	31 µM
